According to ChEMBL document CHEMBL1149038 (J Nat Prod, 1994):

How the values were obtained:
[1] = Therapeutic index, IC50 for human H9 cells to EC50 for HIV1 3B; type: cell-based; settings: read-out: Ratio IC50/EC50
[2] = tested on: Human immunodeficiency virus 1; assay: Antiviral activity against HIV1 3B in human H9 cells assessed as inhibition of viral replication after 3 days by p24 antigen capture assay; type: functional, organism-based; settings: Human immunodeficiency virus 1, 3B, H9, 72 h
Procedure, shortened: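 H9 lymphocytes (1 × 10^7 cells/ml) exposed to HIV-1 IIIB for 1 h at 37°, washed free of unadsorbed virus, resuspended at […] and mixed with an equal volume of compound dilution; 3 days at 37°. Infection read by p24 antigen capture, at four concentrations relative to infected untreated cultures; EC50 = concentration inhibiting replication by 50%.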

H9 = assay: Cytotoxicity against human H9 cells after 3 days; type: cell-based; settings: H9, 72 h
Procedure, shortened: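 Uninfected H9 lymphocytes cultured with an equal volume of compound dilution for 3 days at 37°. Cell density then counted; IC50 = concentration inhibiting lymphocyte growth by 50%.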

[3] = molecular target: Protein kinase C beta type (Homo sapiens, UniProt P05771); assay: Inhibition of PKC beta2
Sequence of Protein kinase C beta type (P05771 whole entry): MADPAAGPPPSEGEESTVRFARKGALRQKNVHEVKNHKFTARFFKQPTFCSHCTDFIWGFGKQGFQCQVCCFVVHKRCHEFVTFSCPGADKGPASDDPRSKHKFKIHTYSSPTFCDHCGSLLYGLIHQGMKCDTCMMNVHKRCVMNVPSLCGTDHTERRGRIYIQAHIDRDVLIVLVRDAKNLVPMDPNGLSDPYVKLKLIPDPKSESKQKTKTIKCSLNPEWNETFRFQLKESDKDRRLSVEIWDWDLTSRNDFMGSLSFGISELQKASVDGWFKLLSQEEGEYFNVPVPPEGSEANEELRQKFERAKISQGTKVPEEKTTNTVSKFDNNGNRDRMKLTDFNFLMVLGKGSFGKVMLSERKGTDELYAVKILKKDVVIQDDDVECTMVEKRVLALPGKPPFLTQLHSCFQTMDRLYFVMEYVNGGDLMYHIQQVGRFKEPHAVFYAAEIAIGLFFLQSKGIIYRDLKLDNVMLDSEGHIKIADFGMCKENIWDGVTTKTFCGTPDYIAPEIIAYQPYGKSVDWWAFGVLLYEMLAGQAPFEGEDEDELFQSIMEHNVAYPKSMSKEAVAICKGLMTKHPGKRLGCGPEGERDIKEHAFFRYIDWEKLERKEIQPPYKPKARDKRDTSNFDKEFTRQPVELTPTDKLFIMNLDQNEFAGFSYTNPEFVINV
Procedure, shortened: (§1)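 Purified PKC isoenzyme (20 ng) starts the reaction. Mix: phosphatidylserine 40 µg/ml/diacylglycerol 1.76 µg/ml vesicles, 20 mM HEPES pH 7.5, 10 mM MgCl2, 200 µg/ml histone substrate, 100 µM CaCl2, 47.5 µM EGTA, 20 µM [32P]ATP; compounds in DMSO. 10 min at 30°, stopped with cold TCA plus BSA, precipitate filtered and scintillation-counted.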

[4] = molecular target: T1, Protein kinase C epsilon type (Homo sapiens, UniProt Q02156); assay: Inhibition of PKC epsilon; procedure, shortened: as §1
T1 sequence (Q02156 whole entry): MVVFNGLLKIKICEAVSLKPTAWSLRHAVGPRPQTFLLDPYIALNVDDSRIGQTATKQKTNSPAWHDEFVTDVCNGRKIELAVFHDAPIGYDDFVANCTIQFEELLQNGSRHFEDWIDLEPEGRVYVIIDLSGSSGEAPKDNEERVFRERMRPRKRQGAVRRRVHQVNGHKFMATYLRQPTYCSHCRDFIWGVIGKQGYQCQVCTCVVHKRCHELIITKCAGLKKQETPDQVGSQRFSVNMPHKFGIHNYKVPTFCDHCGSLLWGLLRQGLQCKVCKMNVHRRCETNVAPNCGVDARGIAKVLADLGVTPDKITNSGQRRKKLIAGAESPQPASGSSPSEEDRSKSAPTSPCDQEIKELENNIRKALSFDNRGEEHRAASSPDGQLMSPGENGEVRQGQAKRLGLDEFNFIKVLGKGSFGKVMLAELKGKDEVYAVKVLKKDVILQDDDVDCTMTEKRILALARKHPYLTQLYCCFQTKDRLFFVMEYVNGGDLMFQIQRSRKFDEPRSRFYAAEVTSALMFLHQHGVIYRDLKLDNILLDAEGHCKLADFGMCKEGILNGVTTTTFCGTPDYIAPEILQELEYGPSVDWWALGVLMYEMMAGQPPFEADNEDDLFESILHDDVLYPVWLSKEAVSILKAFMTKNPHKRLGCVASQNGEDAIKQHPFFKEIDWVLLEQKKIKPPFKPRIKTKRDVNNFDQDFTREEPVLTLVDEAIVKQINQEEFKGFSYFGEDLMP

[5] = molecular target: Protein kinase C gamma type (Homo sapiens, UniProt P05129); assay: Inhibition of PKC gamma; procedure, shortened: as §1
[6] = molecular target: Protein kinase C delta type (Homo sapiens, UniProt Q05655); assay: Inhibition of PKC delta; procedure, shortened: as §1
Sequence of Protein kinase C delta type (Q05655 whole entry): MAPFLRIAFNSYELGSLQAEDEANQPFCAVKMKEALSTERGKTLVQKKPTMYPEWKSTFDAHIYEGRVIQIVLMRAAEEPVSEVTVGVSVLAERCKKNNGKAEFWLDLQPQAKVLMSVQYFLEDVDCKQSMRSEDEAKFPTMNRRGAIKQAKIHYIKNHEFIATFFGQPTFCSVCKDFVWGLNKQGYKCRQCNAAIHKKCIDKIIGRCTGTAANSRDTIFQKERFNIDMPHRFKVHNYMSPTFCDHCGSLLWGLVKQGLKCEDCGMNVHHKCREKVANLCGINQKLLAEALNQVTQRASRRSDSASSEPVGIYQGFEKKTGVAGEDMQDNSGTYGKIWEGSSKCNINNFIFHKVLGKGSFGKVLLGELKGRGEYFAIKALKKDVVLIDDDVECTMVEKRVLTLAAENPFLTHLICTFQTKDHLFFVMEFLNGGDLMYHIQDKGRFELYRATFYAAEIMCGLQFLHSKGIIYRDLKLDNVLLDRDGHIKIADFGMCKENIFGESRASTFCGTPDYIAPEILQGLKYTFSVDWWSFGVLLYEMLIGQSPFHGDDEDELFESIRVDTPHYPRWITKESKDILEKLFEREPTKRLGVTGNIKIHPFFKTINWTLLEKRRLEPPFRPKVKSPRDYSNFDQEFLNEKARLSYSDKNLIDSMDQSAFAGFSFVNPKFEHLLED

SMILES	selectivity ratio [1]	EC50 [2] [µM]	IC50 (H9) [µM]	IC50 [3] [µM]	IC50 [4] [µM]	IC50 [5] [µM]	IC50 [6] [µM]
C=C(C)[C@@H]1CC[C@]2(C(=O)O)CC[C@]3(C)[C@H](CC[C@@H]4[C@@]5(C)CC[C@H](OS(=O)(=O)O)C(C)(C)[C@@H]5CC[C@]43C)[C@@H]12	1.7	20	35	> 150	> 150	37	
C=C(C)[C@@H]1CC[C@]2(C(=O)OCC(=O)OC)CC[C@]3(C)[C@H](CC[C@@H]4[C@@]5(C)CC[C@H](O)C(C)(C)[C@@H]5CC[C@]43C)[C@@H]12	1.5	17	26	> 150	> 150		
C=C(C)[C@@H]1CC[C@]2(C(=O)O)CC[C@]3(C)[C@H](CC[C@@H]4[C@@]5(C)CC[C@H](OC(=O)/C=C/C)C(C)(C)[C@@H]5CC[C@]43C)[C@@H]12	2.5	19	48	> 150	> 150		
C=C(C)[C@@H]1CC[C@]2(CO)CC[C@]3(C)[C@H](CC[C@@H]4[C@@]5(C)CC[C@H](O)C(C)(C)[C@@H]5CC[C@]43C)[C@@H]12 [BETULIN]	1.9	23	45	> 150	> 150		
CC(C)[C@@H]1CC[C@]2(C(=O)O)CC[C@]3(C)C(CCC4[C@@]5(C)CC[C@H](O)C(C)(C)C5CC[C@]43C)C12 (stereo partly drawn) [DIHYDROBETULINIC ACID]	14	0.9		> 150	> 150		46
C=C(C)[C@@H]1CC[C@]2(C(=O)O)CC[C@]3(C)[C@H](CC[C@@H]4[C@@]5(C)CC[C@H](OC(=O)c6ccccc6)C(C)(C)[C@@H]5CC[C@]43C)[C@@H]12	1	15	15	> 150	> 150	74	
C=C(C)[C@@H]1CC[C@]2(C(=O)O)CC[C@]3(C)[C@H](CC[C@@H]4[C@@]5(C)CC[C@H](OC(=O)CCC(=O)O)C(C)(C)[C@@H]5CC[C@]43C)[C@@H]12	4	4	16	> 150	> 150		49
C=C(C)[C@@H]1CC[C@]2(C(=O)O)CC[C@]3(C)[C@H](CC[C@@H]4[C@@]5(C)CC[C@H](O)C(C)(C)[C@@H]5CC[C@]43C)[C@@H]12 [BETULINIC ACID]		1.4		> 150	> 150		
CC(=O)[C@@H]1CC[C@]2(C(=O)O)CC[C@]3(C)[C@H](CC[C@@H]4[C@@]5(C)CC[C@H](O)C(C)(C)[C@@H]5CC[C@]43C)[C@@H]12 [PLATANIC ACID]	13	6.5	90	> 150	> 150		
Cc1cn([C@H]2C[C@H](N=[N+]=[N-])[C@@H](CO)O2)c(=O)[nH]c1=O [ZIDOVUDINE]				> 150	> 150		
C=C(C)[C@@H]1CC[C@]2(C(=O)O)CC[C@]3(C)[C@H](CC[C@@H]4[C@@]5(C)CC[C@H](OC(C)=O)C(C)(C)[C@@H]5CC[C@]43C)[C@@H]12	0.8	25	20	> 150	> 150		
